Test results published in ChEMBL document CHEMBL4196151, “Anti-inflammatory Potential of Flavonoids from the Aerial Parts of Corispermum marschallii” (J Nat Prod, 2018).

How the values were obtained:
Neutrophil [1] = assay: Antiinflammatory activity against LPS-stimulated human neutrophils assessed as reduction in IL-8 production incubated for 1 hr followed by LPS stimulation measured after 18 to 24 hrs by ELISA; type: functional, cell-based
In short: (§1)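 Human neutrophils isolated from buffy coat, 1.0 × 10^6/mL in RPMI 1640 with 10% FBS, 10 mM HEPES, 2 mM L-glutamine. Compounds added from 10 mM DMSO stocks at final 10, 20, 50 μM, 1 h before LPS (100 ng/mL). Culture at 37 °C, 5% CO2. Supernatants taken after 18 h by centrifugation and cytokine measured by ELISA. Quercetin positive control; mean ± SEM, ANOVA with Tukey.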

Neutrophil [2] = assay: Antiinflammatory activity against LPS-stimulated human neutrophils assessed as reduction in TNFalpha production incubated for 1 hr followed by LPS stimulation measured after 18 to 24 hrs by ELISA; type: functional, cell-based; in short: as §1
Neutrophil [3] = assay: Cytotoxicity against LPS-stimulated human neutrophils assessed as reduction in cell viability up to 50 uM incubated for 1 hr followed by LPS stimulation by propidium iodide staining based method
In short: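 Viability measured by propidium iodide staining in neutrophils (1 × 10^6/mL) cultured in RPMI 1640. Compounds at final 10, 20, 50 μM were added 1 h before LPS (100 ng/mL). Read-out by cytometry, with 0.1% Triton X-100 as positive control.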

Neutrophil [4] = assay: Antiinflammatory activity against f-MLP-stimulated human neutrophils assessed as reduction in ROS production incubated for 40 mins measured at intervals of 2 mins by luminol-dependent chemiluminescence assay; type: functional, cell-based
In short: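 Freshly isolated human neutrophils suspended in HBSS at 2.0 × 10^5/mL and incubated with compounds at final 5, 10, 20 μM, diluted from DMSO stocks. ROS release triggered by f-MLP and read by luminol-dependent chemiluminescence. Quercetin served as positive control. Data as mean ± SEM, ANOVA with Tukey post hoc test.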

IC50 (Neutrophil [1]) [µM] | IC50 (Neutrophil [2]) [µM] | IC50 (Neutrophil [4]) [µM] | Compound | Activity (Neutrophil [3])
51.9 | 16.3 | 38.5 | COc1cc(-c2oc3cc(O)c(OC)c(O)c3c(=O)c2O[C@@H]2O[C@H](CO)[C@H](O)[C@H](O)[C@H]2O)ccc1O | Non-Toxic
46.7 | 23.2 | 36.6 | COc1cc(/C=C/C(=O)OC[C@H]2O[C@@H](Oc3cc4oc(-c5ccc(O)c(O)c5)c(O[C@@H]5O[C@H](CO)[C@H](O)[C@H](O)[C@H]5O)c(=O)c4c(O)c3OC)[C@H](O)[C@@H](O)[C@@H]2O)ccc1O | Non-Toxic
24.5 | 9.7 | 5.4 | COc1c(O)cc2oc(-c3ccc(O)c(O)c3)c(O[C@@H]3O[C@H](CO)[C@H](O)[C@H](O)[C@H]3O[C@@H]3OC[C@](O)(CO[C@@H]4OC[C@H](O)[C@H](O)[C@H]4O)[C@H]3O)c(=O)c2c1O | Non-Toxic
7.2 | 12.8 | 7.1 | COc1c(O)cc2oc(-c3ccc(O)c(O)c3)c(O[C@@H]3O[C@H](CO)[C@H](O)[C@H](O)[C@H]3O[C@@H]3OC[C@](O)(CO)[C@H]3O)c(=O)c2c1O | Non-Toxic
28.9 | 9.3 | 5.7 | COc1c(O)cc2oc(-c3ccc(O)c(O)c3)c(O[C@@H]3O[C@H](CO[C@@H]4O[C@H](CO)[C@@H](O)[C@H](O)[C@H]4O)[C@H](O)[C@H](O)[C@H]3O)c(=O)c2c1O | Non-Toxic
25.5 |  | 5.7 | COc1c(O)cc2oc(-c3ccc(O)c(O)c3)c(O[C@@H]3O[C@H](CO[C@@H]4OC[C@H](O)[C@H](O)[C@H]4O)[C@H](O)[C@H](O)[C@H]3O)c(=O)c2c1O | Non-Toxic
 | 20.7 | 6 | COc1cc(/C=C/C(=O)OC[C@H]2O[C@@H](Oc3cc4oc(-c5ccc(O)c(OC)c5)c(O[C@@H]5O[C@H](CO)[C@H](O)[C@H](O)[C@H]5O)c(=O)c4c(O)c3OC)[C@H](O)[C@@H](O)[C@@H]2O)ccc1O | Non-Toxic
66 |  | 26.9 | COc1c(O[C@@H]2O[C@H](CO)[C@@H](O)[C@H](O)[C@H]2O)cc2oc(-c3ccc(O)c(O)c3)c(O[C@@H]3O[C@H](CO)[C@H](O)[C@H](O)[C@H]3O)c(=O)c2c1O | Non-Toxic
25.7 | 16.3 | 31.5 | COc1cc(-c2oc3cc(O[C@@H]4O[C@H](CO)[C@@H](O)[C@H](O)[C@H]4O)c(OC)c(O)c3c(=O)c2O[C@@H]2O[C@H](CO)[C@H](O)[C@H](O)[C@H]2O)ccc1O | Non-Toxic
18.1 | 11.7 | 15.4 | COc1c(O)cc2oc(-c3ccc(O)cc3)c(O[C@@H]3O[C@H](CO)[C@H](O)[C@H](O)[C@H]3O)c(=O)c2c1O | 
8 | 7.7 | 3.4 | COc1c(O)cc2oc(-c3ccc(O)c(O)c3)c(O[C@@H]3O[C@H](CO)[C@H](O)[C@H](O)[C@H]3O)c(=O)c2c1O | 

Compound | IC50 (Neutrophil [1]) [µM] | IC50 (Neutrophil [2]) [µM] | IC50 (Neutrophil [4]) [µM] | Activity (Neutrophil [3])
O=c1c(O)c(-c2ccc(O)c(O)c2)oc2cc(O)cc(O)c12 [QUERCETIN] | 33 | 20.4 | 4.4 | 
